# Screening data deposited in PubChem BioAssay by The Scripps Research Institute Molecular Screening Center.
# Compounds with a hit are over-represented: about 1.4% of the library has one in this group of screens.
# Fh CTSL1 inh – counter-screen for PFM18AAP inhibitors: inhibitors of F. hepatica cathepsin L1; recombinant F. hepatica cathepsin L1, Z-Leu-Arg-MCA fluorescence; inhibition, % at 5.96 µM; hit rate 0.49% among 300,000; AID 1906;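 active = inhibition above the mean of all tested compounds plus 3 SD, set per screening campaign, cut at about 17% in these data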;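 note: 0% = plate median of test compound wells and 100% = 1 µM Z-Phe-Ala-diazomethylketone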
# HCV NS3 hel inh – inhibitors of Hepatitis C virus NS3 helicase | NS3 helicase DNA unwinding, Cy5 molecular beacon fluorescence | inhibition, % at 10.9 µM | hit rate 0.56% among 290,000;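 active = inhibition above the mean of all tested compounds plus 3 SD, set per campaign, cut at about 35% in these data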;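 note: 0% = DMSO wells and 100% = thioflavine S control wells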
#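 Control set: DMSO versus 110 µM thioflavine S; Material: NS3 helicase fragment of HCV; Measured by: Cy5 fluorescence at 0 and 60 min, beacon hairpin quenching; Read-out basis: percent inhibition from t60/t0 fluorescence ratio; Times: reaction time 60 min, 25 °C; Repeats: single replicate; Compound dosing: single dose, 10.9 µM nominal final, DMSO 0.8% final.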
# EBNA-1 inh – blocks EBNA-1 binding to DNA; EBNA-1 DNA binding, fluorescence polarization; inhibition, % at 14.8 µM; hit rate 0.34% among 300,000; in the data active = inhibition above about 28%
# ZTA DNA inh – blocks Epstein-Barr virus ZTA, an EBNA-1 counter-screen; P03206; ZTA-DNA binding, fluorescence polarization; inhibition, % at 11 µM; hit rate 0.15% among 320,000; AID 2234; in the data active = inhibition above about 33%
# Target sequence (P03206 whole entry, looked up): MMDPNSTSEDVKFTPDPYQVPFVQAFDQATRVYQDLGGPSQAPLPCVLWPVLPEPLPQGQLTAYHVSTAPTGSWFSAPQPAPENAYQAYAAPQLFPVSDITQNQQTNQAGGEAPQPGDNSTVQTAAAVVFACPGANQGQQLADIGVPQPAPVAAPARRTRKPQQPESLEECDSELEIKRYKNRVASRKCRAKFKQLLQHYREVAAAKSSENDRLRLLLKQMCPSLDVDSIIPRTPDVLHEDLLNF
# EBNA-1 inh conf – EBNA-1 (EBV) inhibition, confirmation; shares compounds with EBNA-1 inh; Recombinant EBNA-1 DBD, Cy5-DNA fluorescence polarization; inhibition, % at 14.8 µM; hit rate 35% among 830; AID 2292;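 active = mean inhibition across replicates above a set limit taken from the earlier primary screen, cut at about 28% in these data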;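 note: plate controls were EBNA-1 protein with DMSO for no effect and wells lacking EBNA-1 for full effect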
# ZTA counter trip – ZTA (EBV) inhibition, triplicate counter-screen. shares compounds with EBNA-1 inh. 830 tested, under 10 active. AID 2328. Zta-ZRE DNA binding, Cy5 fluorescence polarization. inhibition, % at 11.1 µM;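 active = mean inhibition over triplicates above a set limit taken from the primary EBNA-1 screen, cut at about 37% in these data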;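 note: purified full length Zta protein with Cy5 labeled ZRE DNA probe; 0% = Zta with DMSO and 100% = wells lacking Zta protein; inhibitors lower polarization by freeing the labeled DNA probe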
# Zta DNA confirm – EBV ZTA DNA binding inhibition, confirmation. hit rate 30% among 320. shares compounds with ZTA DNA inh. Zta-ZRE DNA binding, fluorescence polarization. inhibition, % at 11.1 µM;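 active = mean inhibition across triplicate runs above the hit threshold derived for the original primary screen, cut at about 33% in these data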;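 note: 0% = Zta with DMSO and 100% = wells lacking Zta protein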
# EBNA-1 counter – EBNA-1 DNA binding inhibition, counter-screen for ZTA; shares compounds with ZTA DNA inh; inhibition, % at 14.8 µM; 320 tested, under 10 active; fluorescence polarization; call rule not given here
# Numbers without * were called inactive; / = no result shown; + = active, no number.
SMILES,Fh CTSL1 inh,HCV NS3 hel inh,EBNA-1 inh,ZTA DNA inh,Zta DNA confirm,EBNA-1 counter,others
O=c1[nH]c(-c2ccc(Cl)cc2)nc(=S)[nH]1,-1,-3,1,46*,3,-10,
CC1=[N+](C)c2ccc3ccccc3c2C1(C)C,0,-20,1,+,69*,18,
C/C(=N\NC(=O)c1c(Cl)cnn1C)c1cccc(NC(=O)c2ccc(C)cc2)c1,0,-3,4,6,/,/,
CC(C)C1CC(c2csc(N)n2)CCO1 (centres undefined),0,1,4,0,/,/,
CCn1c(CSc2n[nH]c(N)n2)nc2cc(C(=O)O)ccc21,-2,6,16,34*,39*,19,
CCC(=O)Nc1nc2ccc3sc(C)nc3c2s1,2,10,11,35*,-7,-4,
CCCCCCCCCCCCCCCC[N+](C)(C)CCN(Cc1ccc(OC)cc1)c1ncccn1,2,/,6,35*,77*,3,
COc1cccc2c1C(=O)c1c(O)c3c(c(O)c1C2=O)C[C@](O)(C(C)=O)C[C@H]3O[C@@H]1C[C@@H](N)[C@@H](O)[C@@H](C)O1,-1,/,-4,44*,75*,-5,
Cc1c(Cl)cccc1NC(=O)CNc1ccccc1F,0,-12,11,1,/,/,
CC(C)N(C(=O)Nc1ccc2nsnc2c1)C(C)C,114*,12,-10,74*,9,5,
CC(=O)c1cccc(NC(=O)C(C)OC(=O)c2ccc3ncsc3c2)c1 (centres undefined),/,/,/,-1,/,/,
C/C(=C\C(=O)c1ccc(Br)cc1)Nc1cccc(Cl)c1,0,6,6,4,/,/,
O=C(Nc1nccs1)C1CC(=O)N(c2ccccc2)C1 (centres undefined),-1,1,3,9,/,/,
Cc1nn(CC(=O)NCc2ccccc2)c(=O)c2ccccc12,0,-2,-5,-1,/,/,
Cc1ccn(CCSCC(=O)O)n1,1,-3,-4,-13,/,/,
Cc1cc2oc(=O)cc(CN(C)Cc3ccccc3F)c2cc1Cl,7,-15,-9,0,/,/,
CCOC(=O)c1c(CN2CCCCC2)n(C)c2cc(Br)c(O)c(CN(C)C)c12,-1,-8,-5,4,/,/,
Cc1[nH]c(=O)[nH]c(=O)c1CSc1nnc([C@@H](NC(=O)OC(C)(C)C)C(C)C)o1,4,5,-3,-4,/,/,
Cc1cc(C)c2cccc(NC(=S)NC(=O)c3ccccc3)c2n1,1,6,34*,2,/,/,EBNA-1 inh conf=28*;ZTA counter trip=5
CCOc1cc(C2C3=C(CC(C)(C)CC3=O)N(CCOC)C3=C2C(=O)CC(C)(C)C3)ccc1OC,-1,-3,9,8,/,/,
C#CCOCCOCCOCCNc1nc(N2CCN(C(=O)CCCCCCCCCCNC(=O)[C@@H](CCC(=O)O)n3cc(CCCCCN)nn3)CC2)nc(N2CCN(C(=O)CCCCCCCCCCNC(=O)[C@H](CCCCN)n3cc(C[C@@H](C)CC)nn3)CC2)n1,0,/,-2,54*,-12,-3,
C/C=C\C=C\C(=O)N1CC2(CC(c3cccc(NC(=O)CC)c3)=NO2)C[C@H]1C(N)=O (some centres undefined),-1,/,6,35*,9,5,
Cc1ccn(CC(C)C(=O)O)n1 (centres undefined),-5,-1,-12,166*,4,0,
CC(=O)N1C(=O)c2cccc3cccc(c23)C(=O)N1C(C)=O,-10,-2,6,8,/,/,
CC(C)C(C(=O)O)N1C(=O)/C(=C/c2cccn2C)SC1=S (centres undefined),7,35,-1,10,/,/,
SMILES,Fh CTSL1 inh,HCV NS3 hel inh,EBNA-1 inh,ZTA DNA inh,Zta DNA confirm,EBNA-1 counter,others
O=C(Cn1nc(C(=O)O)c2ccccc2c1=O)NCC1CCCO1 (centres undefined),-10,1,-11,9,/,/,
COc1ccc(NC(=O)CCN2CCCC(C)C2)cc1 (centres undefined),-3,4,5,52*,1,-10,
CCCC(=O)Nc1c(C)n[nH]c1C,-1,-3,7,10,/,/,
COc1cccc(=O)c2c(C)n(-c3ccc(C(=O)O)cc3)c(C)c12,6,15,16,46*,-8,-4,
CCSc1nc(N)c2c3c(sc2n1)CCC3,15,1,-14,-18,/,/,
COc1ccc(CCC(=O)Nc2ccc3c(c2)OCCO3)cc1,-1,4,27,55*,12,3,
COc1ccc2[nH]cc(C(=O)CN3CC(C)CC(C)C3)c2c1 (centres undefined),-2,-1,-10,-23,/,/,
O=c1[nH]c(Nc2ccccc2)cc2cc(Br)ccc12,61*,/,-6,41*,2,-5,
CC(C)(C(=O)Nc1nccs1)c1ccccc1,1,-3,2,40*,2,-1,
CSCCC(NS(=O)(=O)c1ccc2c(c1)oc(=O)n2C)C(=O)NC1CCC(C)CC1 (centres undefined),-4,-2,5,1,/,/,
CCn1c(CSc2nnc(-c3ccncc3)n2CCOC)nc2cc(C(=O)O)ccc21,2,4,5,37*,30,17,
Cc1cccc(NC(=O)COc2ccc(/C=C\c3[nH]c(=O)[nH]c(=O)c3[N+](=O)[O-])cc2)c1,0,23,19,44*,42*,9,
CCc1ccc2nc(NC(=O)Cn3cnc4ccccc4c3=O)sc2c1,2,-2,7,14,/,/,
CC(C(=O)OCC(=O)c1ccc(Br)cc1)N1C(=O)C2C3C=CC(C3)C2C1=O (centres undefined),-1,-1,-2,36*,-8,-6,
